Activity calls are given as the source filed them. No cut-off for these calls is given here.
What was measured:
[1] = system: Rattus norvegicus; experiment: Anticonvulsant activity in po dosed Sprague-Dawley albino rat assessed as protection against maximal electroshock-induced seizures; assay type: functional
[2] = system: Rattus norvegicus; experiment: Anticonvulsant activity in po dosed Sprague-Dawley albino rat assessed as protection against subcutaneous pentylenetetrazole-induced seizures; assay type: functional
[3] = molecular target: T1, Adenosine receptor A3 (Homo sapiens, UniProt P0DMS8); experiment: Displacement of [3H]PSB-11 from human recombinant adenosine A3 receptor expressed in CHO cells; assay type: cell-based
T1 sequence (P0DMS8 whole entry): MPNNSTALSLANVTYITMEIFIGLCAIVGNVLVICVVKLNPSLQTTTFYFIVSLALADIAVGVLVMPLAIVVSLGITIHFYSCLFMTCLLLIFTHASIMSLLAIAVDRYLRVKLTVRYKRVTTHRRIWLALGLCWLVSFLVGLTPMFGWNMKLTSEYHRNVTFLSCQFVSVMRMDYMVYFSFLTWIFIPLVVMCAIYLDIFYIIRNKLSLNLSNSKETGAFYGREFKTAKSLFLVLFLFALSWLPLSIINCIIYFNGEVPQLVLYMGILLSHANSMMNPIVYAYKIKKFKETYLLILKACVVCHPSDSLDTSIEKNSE

[4] = molecular target: T2, Adenosine receptor A1 (Homo sapiens, UniProt P30542); experiment: Displacement of [3H]CCPA from human recombinant adenosine A1 receptor expressed in CHO cells; assay type: cell-based
T2 sequence (P30542 whole entry): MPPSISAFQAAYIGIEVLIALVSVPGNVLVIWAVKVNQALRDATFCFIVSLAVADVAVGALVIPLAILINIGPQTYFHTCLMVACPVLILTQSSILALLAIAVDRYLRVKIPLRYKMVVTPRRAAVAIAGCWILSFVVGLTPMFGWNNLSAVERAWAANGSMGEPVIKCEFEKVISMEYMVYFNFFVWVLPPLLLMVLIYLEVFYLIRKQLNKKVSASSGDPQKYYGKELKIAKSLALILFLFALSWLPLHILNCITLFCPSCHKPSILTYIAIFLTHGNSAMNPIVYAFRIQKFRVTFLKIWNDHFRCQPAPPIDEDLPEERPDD

[5] = molecular target: T3, Adenosine receptor A2b (Homo sapiens) (UniProt P29275); conditions: CHO, 10 uM
T3 sequence (whole entry): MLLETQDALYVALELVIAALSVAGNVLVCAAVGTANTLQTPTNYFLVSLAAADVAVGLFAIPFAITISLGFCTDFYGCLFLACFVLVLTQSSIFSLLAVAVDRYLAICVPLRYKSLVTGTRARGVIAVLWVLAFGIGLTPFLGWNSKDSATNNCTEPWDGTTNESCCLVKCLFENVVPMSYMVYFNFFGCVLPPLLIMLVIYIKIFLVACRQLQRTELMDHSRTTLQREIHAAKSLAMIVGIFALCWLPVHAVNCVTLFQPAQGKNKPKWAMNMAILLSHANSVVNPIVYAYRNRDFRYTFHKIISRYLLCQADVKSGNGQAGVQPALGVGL

[6] = molecular target: T3, Adenosine receptor A2b (Homo sapiens); experiment: Displacement of [3H]PSB-603 from human recombinant adenosine A2B receptor expressed in CHO cells at 10 uM; assay type: cell-based
In short: (§1)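 CHO cell membranes expressing the human receptor. Radioligands: A1 [3H]CCPA; A2B [3H]ZM241385 or [3H]PSB-603; A3 [3H]PSB-11. […] Potent compounds run at 6–7 concentrations spanning 3 orders of magnitude; Ki ± SEM.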

[7] = molecular target: T4, Adenosine receptor A3 (Homo sapiens) (UniProt P0DMS8); experiment: Displacement of [3H]PSB-11 from human recombinant adenosine A3 receptor expressed in CHO cells at 10 uM; assay type: cell-based; in short: as §1
T4 sequence (whole entry): T1 sequence (P0DMS8 whole entry)

[8] = system: Mus musculus; experiment: Anticonvulsant activity in F1 albino mouse assessed as protection against maximal electroshock-induced seizures at 300 mg/kg, ip after 0.25 hrs; assay type: functional, organism-based; parameters: dose 300 mg/kg
In short: (§2)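 Male albino F-1 mice (18–25 g), groups of 1–5 (rotorod 2–8). Compound given ip as a suspension in 0.5% methylcellulose at 30, 100 and 300 mg/kg. Seizures by maximal electroshock or subcutaneous pentylenetetrazole; neurotoxicity by rotorod. Read at 0.5 and 4 h, with some at 0.25, 1 and 2 h. Value is the minimum active dose, with protected (or toxic)/tested animals.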

[9] = system: Mus musculus; experiment: Anticonvulsant activity in F1 albino mouse assessed as protection against maximal electroshock-induced seizures at 300 mg/kg, ip after 0.5 hrs; assay type: functional, organism-based; parameters: dose 300 mg/kg; in short: as §2
[10] = system: Mus musculus; experiment: Anticonvulsant activity in F1 albino mouse assessed as protection against maximal electroshock-induced seizures at 300 mg/kg, ip after 1 hr; assay type: functional, organism-based; parameters: dose 300 mg/kg; in short: as §2
[11] = system: Mus musculus; experiment: Anticonvulsant activity in F1 albino mouse assessed as protection against maximal electroshock-induced seizures at 300 mg/kg, ip after 4 hrs; assay type: functional, organism-based; parameters: dose 300 mg/kg; in short: as §2
[12] = system: Mus musculus; experiment: Anticonvulsant activity in F1 albino mouse assessed as protection against subcutaneous pentylenetetrazole-induced seizures at 300 mg/kg, ip after 0.25 hrs; assay type: functional, organism-based; parameters: dose 300 mg/kg; in short: as §2
[13] = system: Mus musculus; experiment: Anticonvulsant activity in F1 albino mouse assessed as protection against subcutaneous pentylenetetrazole-induced seizures at 300 mg/kg, ip after 0.5 hrs; assay type: functional, organism-based; parameters: dose 300 mg/kg; in short: as §2
[14] = system: Mus musculus; experiment: Anticonvulsant activity in F1 albino mouse assessed as protection against subcutaneous pentylenetetrazole-induced seizures at 300 mg/kg, ip after 1 hr; assay type: functional, organism-based; parameters: dose 300 mg/kg; in short: as §2
[15] = system: Mus musculus; experiment: Anticonvulsant activity in F1 albino mouse assessed as protection against subcutaneous pentylenetetrazole-induced seizures at 300 mg/kg, ip after 4 hrs; assay type: functional, organism-based; parameters: dose 300 mg/kg; in short: as §2
[16] = system: Mus musculus; experiment: Neurotoxicity in F1 albino mouse assessed as minimal motor impairment at 300 mg/kg, ip after 0.25 hrs by rotorod test; assay type: toxicity, organism-based; parameters: dose 300 mg/kg, route intraperitoneal; conditions: in vivo; in short: as §2
[17] = system: Mus musculus; experiment: Neurotoxicity in F1 albino mouse assessed as minimal motor impairment at 100 mg/kg, ip after 0.5 hrs by rotorod test; assay type: toxicity, organism-based; parameters: dose 100 mg/kg, route intraperitoneal; conditions: in vivo; in short: as §2
[18] = system: Mus musculus; experiment: Neurotoxicity in F1 albino mouse assessed as minimal motor impairment at 300 mg/kg, ip after 1 hr by rotorod test; assay type: toxicity, organism-based; parameters: dose 300 mg/kg, route intraperitoneal; conditions: in vivo; in short: as §2
[19] = system: Mus musculus; experiment: Neurotoxicity in F1 albino mouse assessed as minimal motor impairment at 300 mg/kg, ip after 4 hrs by rotorod test; assay type: toxicity, organism-based; parameters: dose 300 mg/kg, route intraperitoneal; conditions: in vivo; in short: as §2
[20] = molecular target: T5, Adenosine receptor A2a (Homo sapiens, UniProt P29274); experiment: Displacement of [3H]MSX-2 from human recombinant adenosine A2A receptor expressed in CHO cells; assay type: cell-based
T5 sequence (P29274 whole entry): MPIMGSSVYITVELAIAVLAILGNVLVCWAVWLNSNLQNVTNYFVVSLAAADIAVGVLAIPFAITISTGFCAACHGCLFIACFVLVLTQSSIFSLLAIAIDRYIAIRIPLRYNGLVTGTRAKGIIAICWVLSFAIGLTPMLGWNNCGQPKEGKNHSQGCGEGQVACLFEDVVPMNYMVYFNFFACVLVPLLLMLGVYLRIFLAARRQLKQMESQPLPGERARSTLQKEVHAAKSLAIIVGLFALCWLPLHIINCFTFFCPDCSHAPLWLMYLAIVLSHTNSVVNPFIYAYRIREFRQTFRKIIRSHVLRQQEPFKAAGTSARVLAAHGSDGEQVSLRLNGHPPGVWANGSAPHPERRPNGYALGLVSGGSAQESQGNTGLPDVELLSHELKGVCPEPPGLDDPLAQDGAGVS

[21] = molecular target: T6, Adenosine receptor A2b (Homo sapiens, UniProt P29275); experiment: Displacement of [3H]PSB-603 from human recombinant adenosine A2B receptor expressed in CHO cells; assay type: cell-based; in short: as §1
T6 sequence (P29275 whole entry): T3 sequence (whole entry)

[22] = molecular target: T7, Adenosine receptor A1 (Homo sapiens) (UniProt P30542); experiment: Displacement of [3H]CCPA from human recombinant adenosine A1 receptor expressed in CHO cells at 10 uM; assay type: cell-based; in short: as §1
T7 sequence (whole entry): T2 sequence (P30542 whole entry)

[23] = species on record: Rattus norvegicus; experiment: Selectivity ratio of Ki for adenosine A1 receptor in rat brain cortical membrane to Ki for adenosine A2A receptor in rat brain striatal membrane; assay type: cell membranes
In short: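 Ki ratios from radioligand competition binding. Rat A1 used brain cortical membranes and rat A2A used brain striatal membranes. Human A1 and A2A used membranes of CHO cells expressing the receptors. A1 radioligand [³H]CCPA; A2A radioligand [³H]MSX-2. Potent compounds were tested at 6–7 concentrations spanning 3 orders of magnitude.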

[24] = molecular target: Adenosine receptor A2a (Rattus norvegicus, UniProt P30543); experiment: Displacement of [3H]MSX-2 from adenosine A2A receptor in rat brain striatal membrane; assay type: cell membranes
Adenosine receptor A2a (Rattus norvegicus, UniProt P30543), sequence (P30543 whole entry): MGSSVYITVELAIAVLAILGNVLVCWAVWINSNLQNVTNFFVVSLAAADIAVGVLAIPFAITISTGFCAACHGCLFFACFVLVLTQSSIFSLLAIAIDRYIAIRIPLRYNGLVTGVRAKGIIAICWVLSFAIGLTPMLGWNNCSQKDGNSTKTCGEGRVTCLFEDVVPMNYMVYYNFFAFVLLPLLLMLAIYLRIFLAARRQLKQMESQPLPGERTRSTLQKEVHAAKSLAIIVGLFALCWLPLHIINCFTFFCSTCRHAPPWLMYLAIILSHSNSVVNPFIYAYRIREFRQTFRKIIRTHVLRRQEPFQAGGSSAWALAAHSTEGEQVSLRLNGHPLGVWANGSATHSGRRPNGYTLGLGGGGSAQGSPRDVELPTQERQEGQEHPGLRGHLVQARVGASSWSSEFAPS

[25] = molecular target: T8, Adenosine receptor A1 (Rattus norvegicus, UniProt P25099); experiment: Displacement of [3H]CCPA from adenosine A1 receptor in rat brain cortical membrane; assay type: cell membranes
T8 sequence (P25099 whole entry): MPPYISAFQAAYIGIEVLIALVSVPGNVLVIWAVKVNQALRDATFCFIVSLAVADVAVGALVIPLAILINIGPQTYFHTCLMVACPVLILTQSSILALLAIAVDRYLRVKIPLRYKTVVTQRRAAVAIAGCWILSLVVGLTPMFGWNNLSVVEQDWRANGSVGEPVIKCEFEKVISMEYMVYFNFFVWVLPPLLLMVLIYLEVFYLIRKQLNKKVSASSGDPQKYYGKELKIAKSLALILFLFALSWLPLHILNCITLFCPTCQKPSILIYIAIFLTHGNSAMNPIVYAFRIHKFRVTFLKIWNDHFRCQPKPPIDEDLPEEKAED

[26] = molecular target: T9, Adenosine receptor A1 (Rattus norvegicus) (UniProt P25099); conditions: Brain, 10 uM
T9 sequence (whole entry): T8 sequence (P25099 whole entry)

[27] = system: Mus musculus; experiment: Neurotoxicity in F1 albino mouse assessed as minimal motor impairment at 300 mg/kg, ip after 0.5 hrs by rotorod test; assay type: toxicity, organism-based; parameters: dose 300 mg/kg, route intraperitoneal; conditions: in vivo; in short: as §2
[28] = molecular target: T9, Adenosine receptor A1 (Rattus norvegicus); experiment: Displacement of [3H]CCPA from adenosine A1 receptor in rat brain cortical membrane at 25 uM; assay type: cell membranes
[29] = molecular target: T5, Adenosine receptor A2a; conditions: CHO, 10 uM
[30] = molecular target: Adenosine receptor A2a (Rattus norvegicus) (UniProt P30543); conditions: Brain, Membrane, 25 uM
Adenosine receptor A2a (Rattus norvegicus), sequence (P30543 whole entry): as the sequence (P30543 whole entry) above

Structure (SMILES)	Ki [3]	Ki [4]	inhibition [6]	Activity [8]	Activity [9]	Activity [10]	Activity [11]	Activity [12]	Activity [13]	Activity [14]	Activity [15]	Activity [16]	Activity [18]	Activity [19]	Ki [20]	Ki [21]	inhibition [22]	Ratio Ki [23]	Ki [24]	Ki [25]	other results
CCCC(CCC)C(=O)O [VALPROIC ACID]																					ED50 [1]: 287 mg/kg; ED50 [2]: 209 mg/kg
CCn1c(=O)c2c(nc(/C=C/c3ccc(OC)c(OC)c3)n2C)n(CC)c1=O [ISTRADEFYLLINE]	4.47 µM	2.07 µM																			inhibition [5]: 47%
Cn1c(=O)c2c(nc3n2CCN3C2CCCCC2)n(C)c1=O	> 10 µM	> 10 µM	11%	inactive	inactive	inactive	inactive	inactive	Active	inactive	inactive	Non-toxic	Non-toxic	Non-toxic	1.61 µM	> 10 µM	41%	> 4	2.58 µM	> 10 µM	inhibition [7]: 12%; Activity [17]: Non-toxic; inhibition [26]: 27%
Cn1c(=O)c2c(nc3n2CCCN3C23CC4CC(CC(C4)C2)C3)n(C)c1=O	1.29 µM	> 10 µM	0%	inactive	inactive	inactive	inactive	inactive	inactive	inactive	inactive	Non-toxic	Non-toxic	Non-toxic	> 10 µM	> 10 µM	15%	1	> 10 µM	> 10 µM	Activity [27]: Non-toxic; inhibition [28]: 7%; inhibition [29]: 0%; inhibition [30]: 13%

From ChEMBL document CHEMBL2150901, “Synthesis and biological activity of tricyclic cycloalkylimidazo-, pyrimido- and diazepinopurinediones” (Eur J Med Chem, 2011)
